Source: PubChem (several laboratories)
This is one part of a sample in which hits are shown more often than they occur.
UPR CHOP act – activators of apoptotic CHOP UPR arm, primary screen, cell-based, CHO-CHOP luciferase reporter, luminescence, uHTS; UPR activation; percent of tunicamycin response over DMSO baseline; activation, % at 10 µM; 330,000 compounds, 0.34% hits; AID 449763, 2010;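 active = at 10 µM dose, activation of 40% or more, normalized to positive control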;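 note: 100% = tunicamycin at 10 µg/mL and 0% = DMSO alone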
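System: CHO-CHOP luciferase reporter cell line; amount: 500 cells/well; buffer or medium: F12 medium containing 10% fetal bovine serum; incubation: 6 h compound exposure at 37 °C after overnight seeding; measured by: luciferase luminescence after 10 min with Steady-Glo reagent; evaluation: % reporter activation, DMSO baseline versus tunicamycin full activation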
XBP1 UPR activ – activators of adaptive XBP1 UPR arm, primary screen, cell-based, CHO-XBP1 luciferase reporter, luminescence, uHTS; IRE1-XBP1 UPR activation; percent of tunicamycin response, DMSO as zero; activation, % at 20 µM; 330,000 compounds, 0.33% hits;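 active = versus positive control, 20 µM dose yields 30% or more activation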;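 note: 100% = tunicamycin at 10 µg/mL and 0% = DMSO only wells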
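Material: CHO-XBP1 cells stably carrying IRE1-XBP1-driven luciferase reporter | Medium: F12 with 10% serum | Compound dosing: 20 µM single concentration, DMSO 1% | Incubation: Overnight seeding at 37 °C, 6 h compound treatment at 37 °C | Detection: Steady-Glo luminescence read | Read-out basis: % activation of reporter signal versus tunicamycin and DMSO controls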
Lmaj promast – Leishmania major promastigote growth inhibition, primary screen; Leishmania major promastigotes, resazurin fluorescence viability; inhibition, % at 10 µM; 200,000 compounds, 9% hits; AID 1063, 2008; in the data active = inhibition above about 50%;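 note: promastigotes grown with compound for 44 hours at 28 °C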
T cruzi inh – inhibitors of intracellular T. cruzi growth, primary screen, luminescence, NIH3T3 host cells; 300,000 compounds, 1.4% hits; AID 1885, 2009; T. cruzi beta-gal in NIH3T3, 90 h; inhibition, % (no concentration beside the values);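 active = mean inhibition across valid replicates above about 55%, limit read from the data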;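 note: signal also drops with host cell toxicity which is not excluded here; 0% = plate median of DMSO wells and 100% = zero luminescence signal; higher percent means less beta-gal luminescence so fewer parasites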
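Incubation – ≥90 h infection period, 3 h prior cell attachment · System – NIH/3T3 fibroblasts plus reporter T. cruzi · Doses – compound pinned at 50 nL/well, DMSO · Read-out basis – percent inhibition of parasite-derived β-gal signal · Signal – luminescent β-galactosidase signal after 60 min lysis · Also added – 5000 T. cruzi trypomastigotes/well · Medium – Low-serum DMEM with 2% FBS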
Dynein cargo inh – inhibitors of GR-EGFP nuclear translocation, primary screen, dynein cargo transport inhibitor project, imaging, high-content, 3617.4 mouse cells; 220,000 compounds, 0.47% hits; z-score, hits read low; test concentration mostly 20 µM; stimulated with dexamethasone, 1 µM; hits give low values;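 active = plate z-score of nuclear minus cytoplasmic receptor signal below a set negative limit, without overly bright fluorescence or cell loss, cut at about -3.5 in these data, passing the limit was not always enough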;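 note: z-score of nuclear minus cytoplasmic ring GR-EGFP intensity difference per well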
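medium = tetracycline-free induction medium containing charcoal-stripped FBS | probe or stimulus = dexamethasone, 1.0 µM final | timing = 48 h induction, then 1 h compound, then 30 min agonist, 37 °C | detection = automated 10x imaging of fixed Hoechst-stained cells | read-out basis = nuclear versus cytoplasmic GR-EGFP signal, averaged per well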
CHOP inh – inhibitors of CHOP promoter induction, primary screen, cell-based, unfolded protein response, luciferase reporter; CHO-K1 CHOP-promoter luciferase, tunicamycin-induced, 15-18 h; 220,000 compounds, 3.8% hits; inhibition, % at 10 µM;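 active = compounds that reduced the stress-induced luciferase reporter signal by more than about 70% of percent inhibition, limit read from the data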;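 note: 0% = tunicamycin plus vehicle and 100% = wells without tunicamycin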
The depositor's hits bear a star; x = no result given.

SMILES	UPR CHOP act	XBP1 UPR activ	Lmaj promast	T cruzi inh	Dynein cargo inh	CHOP inh
O=C(c1ccc(S(=O)(=O)N2CCOCC2)cc1)N(c1cccc(Cl)c1)C1C=CS(=O)(=O)C1 (stereo unspecified)	-0.1	3.4	-5.2	10.3	-0.545	-23.9
Cc1ccc2cc(/C=N/NC(=O)[C@H]3C[C@@H]3c3ccccc3)c(Cl)nc2c1	-0.4	3.2	35.2	55.5*	0.139	57.2
CCOc1ccc2ccccc2c1/C=N/NC(=O)c1ccncc1	-1.1	-0.5	x	12.3	x	x
Nc1nc(-c2c[nH]c3ccccc23)cs1	1.4	0.7	-8.2	1.1	-0.608	-14.7
Cc1cccc(C)c1OCC(O)CN (stereo unspecified)	-1.7	-1.9	6.6	0.5	0.5	-22.2
COc1ccccc1/C=C/CN1CCN(Cc2ccc(F)cc2)C(CCO)C1 (stereo unspecified)	-0.7	-2.2	82.5*	11.0	0.304	33.3
C=CCn1c(SCC(=O)N2CCN(c3ccccc3)CC2)nc2c([nH]c3ccccc32)c1=O	20.6	72.9*	x	-20.8	x	x
CCCC(C)c1nnc(NC(=O)C2CC(=O)N(CCc3ccc(F)cc3)C2)s1 (stereo unspecified)	2.6	-6.4	x	2.4	x	x
COc1cccc(-c2nnc(NC(=O)c3ccc4ncsc4c3)o2)c1	1.2	-3.0	82.4*	19.4	-0.322	-46.3
CCOCCCNCc1ccc(Cl)cc1	3.1	1.6	69.2*	6.9	-0.366	1.6
Cc1ccc(-c2noc(CCCC(=O)Nc3cccnc3)n2)cc1	-5.0	-1.1	-5.0	-3.0	-0.82	78.3*
CCCn1c(C)nc2c(c1=O)c1nc3ccccc3nc1n2CCC1=CCCCC1	1.7	1.6	27.8	52.1	-1.13	89.4*
FC(F)(F)c1cccc(-c2ccc(/C=N/Nc3nncc(-c4ccccc4)n3)o2)c1	1.0	4.7	-6.3	19.9	-0.168	65.1
Cc1c(Br)c([N+](=O)[O-])nn1CC(=O)NCc1ccccc1	-1.2	-2.3	2.8	6.6	-0.621	4.7
CN1CCCC(OC(=O)c2ccccc2Br)C1 (stereo unspecified)	1.9	-1.7	x	-2.0	x	x
Cc1ccccc1-n1c(SCC(=O)N/N=C/c2sccc2C)nc2ccccc2c1=O	0.0	1.0	86.2*	9.9	1.26	26.9
CCn1c(=O)n(CC)c2cc(S(=O)(=O)N3CCc4ccccc43)ccc21	-3.2	-0.4	87.0*	0.3	0.311	x
O=C(Nc1ccon1)c1cccc(S(=O)(=O)N2CCCCC2)c1	1.7	0.9	-4.2	15.2	0.21	12.1
Cc1ccn(-c2ccc(NC(=O)c3cccs3)cc2)n1	5.6	1.6	x	-3.6	x	x
O=C(NC(=S)Nc1cc(C(F)(F)F)ccc1Cl)c1ccccc1	0.2	-0.9	-4.8	5.4	-0.753	88.8*
Cc1[nH]c2c(C)cccc2c1CCNS(=O)(=O)c1cccc([N+](=O)[O-])c1	-0.1	-4.5	28.3	8.4	-1.05	-2.5
COCC1CCCN(C(=O)c2ccc3nc(Cc4cccc(Cl)c4)oc3c2)C1 (stereo unspecified)	5.3	-1.5	x	15.9	x	x
O=C(OCC1OC(n2cc(Br)c(=O)[nH]c2=O)C(Br)C1O)c1ccccc1 (stereo unspecified)	0.2	2.5	x	0.6	x	x
O=C(O)c1cc([N+](=O)[O-])cc2c1C=Cc1ccccc1O2	1.1	0.7	x	-5.2	x	x
O=C(Oc1c(CN2CCOCC2)cc(Cl)c2cccnc12)c1ccccc1Cl	39.8	18.9	100.4*	50.9	0.152	-4.6
SMILES	UPR CHOP act	XBP1 UPR activ	Lmaj promast	T cruzi inh	Dynein cargo inh	CHOP inh
Fc1ccc(Cn2c(-c3cscn3)nc3ccccc32)c(Cl)c1	-0.8	0.1	0.8	10.0	0.667	93.8*
CN(C)c1cc(N/N=C\c2ccccc2)nc(N(C)C)n1	-1.3	-3.3	46.8	46.8	0.315	11.3
CCOCCCNC(=S)NC1CC2CCC(C1)N2Cc1ccccc1 (stereo unspecified)	-1.5	0.6	88.0*	-32.1	0.658	18.4
CCCCN(CC)CCCNC(=O)C1CCN(c2ncnc3c2sc2cccc(F)c23)CC1	2.7	1.2	100.1*	70.5*	-0.665	16.4
O=C1C(Cc2ccc(Br)cc2)SC(=Nc2ccccc2)N1c1ccccc1 (stereo unspecified)	2.1	-2.9	54.3*	34.4	-0.419	22.5
CCNC(=S)N(Cc1cc2cccc(C)c2[nH]c1=O)C1CCCC1	3.1	1.1	96.5*	4.9	-0.161	10.2
CCOC1OC(=O)C(Cl)=C1Nc1ccccc1C (stereo unspecified)	6.7	-1.5	-4.9	-4.7	-0.132	4.9
Cn1c(SCC(=O)NNC(=O)c2ccccc2)nnc1C1CC1	2.8	1.8	x	-5.5	x	x
COc1ccc(CN(C)CC2CCCN(CCc3ccccc3C)C2)cc1O (stereo unspecified)	2.6	0.2	x	31.3	x	x
O=C(/C=C/c1ccc(F)cc1)NC(=S)Nc1ccccc1C(=O)NC1CCCCC1	1.6	-3.9	1.5	-4.0	1.12	-4.6
CCOC(=O)c1nc2cc3n(c(CC(C)C)c-2c1C)CC(C)=C3C	0.8	0.0	64.1*	28.0	-0.593	17.1
Cn1c(=O)c(C(=O)COC(=O)c2cc(-c3ccco3)nc3ccccc23)c(N)n(CC2CC2)c1=O	1.6	-2.4	62.1*	17.0	-0.543	34.7
COc1ccc(CN2CCN(Cc3ccccc3)C(CCO)C2)cc1OC (stereo unspecified)	-0.4	-0.6	1.6	5.3	-0.747	8.0
CCOC(=O)c1ccc(NC(=S)N(CCCN2CCCCC2)Cc2ccco2)cc1	5.6	-2.0	92.9*	12.8	0.0886	2.9
Cc1ccc(O)c(C(=O)CC(=O)c2ccc(Cl)cc2)c1	x	x	x	5.5	x	x
Cc1cccc(SC2CCN(C(=O)C3CCC(=O)N(C4CC4)C3)CC2)c1 (stereo unspecified)	0.0	-4.7	x	-11.6	x	x
COc1ccc(NC2=NCC(Cc3ccc(Br)cc3)S2)cc1 (stereo unspecified)	-1.6	0.7	87.7*	40.2	-0.612	44.3
CN1CCN(CCOc2ccc(Cl)c(Cl)c2)CC1	2.9	1.1	98.3*	55.8*	0.908	12.0
CCCc1c(C(=O)N/N=C/c2cccc3ccccc23)nnn1-c1nonc1N	-1.5	23.4	x	3.0	x	x
CCOc1cc(CNCCN2CCOCC2)ccc1OCc1ccccc1Cl	1.9	-0.7	98.2*	55.8*	-0.199	-7.6
CCCCCn1c(SCC(=O)OCC)nc2cc(C(=O)NCc3ccco3)ccc2c1=O	0.0	0.5	22.9	3.9	2.57	73.4*
